ChEMBL document CHEMBL1122230, “Quantitative aspects of the receptor binding of cytokinin agonists and antagonists” (J Med Chem, 1983)

Each molecule was assayed on Nicotiana tabacum (assay: Inhibition of 50% growth of tobacco callus derived from Nicotiana tabacum var on medium with 0.05 uM kinetin but without anti-cytokinin; NR=not reached to the maximum growth within the concentration range tested).
Type: functional, organism-based
In short: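 Basal medium with 0.05 μM kinetin plus the test compound at a series of concentrations, pH 5.6 (1 N NaOH), autoclaved at 1.0 kg/cm² for 15 min. Three tobacco callus pieces of ca. 10 mg fresh weight were used per culture. I50 is the concentration giving 50% of the callus growth seen on kinetin medium without anticytokinin.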

Cc1nc(NCCO)c2cc[nH]c2n1 was tested, and the “Log 1/I50” value was “Not reached”.

The molecules below were run on Nicotiana tabacum (assay: Concentration at which 50% of maximum response of callus yield derived from Nicotiana tabacum var is obtained).
Type: functional
In short: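 Three Nicotiana tabacum callus pieces of ca. 10 mg fresh weight were placed per culture. E50 is the concentration giving 50% of maximal callus yield.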

First: Cc1nc(NCc2ccccc2)c2cc[nH]c2n1 [ROLODINE]
Second: Cc1nc(NCCc2ccccc2)c2cc[nH]c2n1
The “Log 1/E50” value of the first is higher: -0.72 for the first, -1.37 for the second.

Going from Cc1cccc(Nc2[nH]c(C)nc3nccc2-3)c1 to CC(C)=CCNc1[nH]c(C)nc2nccc1-2, the “Log 1/E50” value rises from -1.12 to 0.08.

First: CCOCCNc1[nH]c(C)nc2nccc1-2
Second: CCCCCNc1[nH]c(C)nc2nccc1-2
The “Log 1/E50” value of the first is lower: -1.37 for the first, -0.72 for the second.

Cc1nc(Nc2cccc(I)c2)c2cc[nH]c2n1 and Cc1nc(Nc2cccc(Cl)c2)c2cc[nH]c2n1 are within 0.2 log units of each other in “Log 1/E50” value: -0.73 for the first, -0.66 for the second.

CCCCC(CC)CNc1[nH]c(C)nc2nccc1-2 (stereo unspecified) and Cc1nc(Nc2cccc(Br)c2)c2cc[nH]c2n1 are within 0.2 log units of each other in “Log 1/E50” value: -0.84 for the first, -0.8 for the second.
